Test results as given in ChEMBL document CHEMBL1649247, “Fluoroquinolone resistance in Mycobacterium tuberculosis and mutations in gyrA and gyrB” (2009).
Values after ≈ are worked out from the molar mass of the structure shown. Active and inactive are the calls of the source. The rule behind the calls is not given here.

What was measured:
[1] = test system: Mycobacterium tuberculosis; assay: Antimycobacterial activity against Mycobacterium tuberculosis 08-0764 assessed as microbial susceptibility by agar proportion method; type: functional, organism-based
Outline: (§1)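 Clinical isolates freshly subcultured on Löwenstein-Jensen medium, held at 37°C no longer than 4 weeks. Fluoroquinolone stocks 1 mg/ml in 0.1 N NaOH, filter sterilized, kept at −20°C under 2 months. Standard proportion method on 7H11 agar; breakpoints 2 mg/liter ofloxacin, 0.5 mg/liter moxifloxacin and gatifloxacin; scored susceptible or resistant.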

[2] = test system: Mycobacterium tuberculosis; assay: Antimycobacterial activity against Mycobacterium tuberculosis 08-0762 by resazurin microtiter assay; type: functional
Outline: (§2)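 Isolates taken from fresh Löwenstein-Jensen subcultures grown at 37°C for at most 4 weeks. Drug stocks 1 mg/ml in 0.1 N NaOH, filter sterilized, stored at −20°C less than 2 months. MIC read by resazurin microtiter assay following a previously described protocol.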

[3] = test system: Mycobacterium tuberculosis; assay: Antimycobacterial activity against Mycobacterium tuberculosis 08-0762 assessed as microbial susceptibility by agar proportion method; type: functional, organism-based; outline: as §1
[4] = test system: Mycobacterium tuberculosis; assay: Antimycobacterial activity against Mycobacterium tuberculosis 08-0782 assessed as microbial susceptibility by agar proportion method; type: functional, organism-based; outline: as §1
[5] = test system: Mycobacterium tuberculosis; assay: Antimycobacterial activity against Mycobacterium tuberculosis 08-0764 by resazurin microtiter assay; type: functional; outline: as §2
[6] = test system: Mycobacterium tuberculosis; assay: Antimycobacterial activity against Mycobacterium tuberculosis 08-0789 by resazurin microtiter assay; type: functional; outline: as §2
[7] = test system: Mycobacterium tuberculosis; assay: Antimycobacterial activity against Mycobacterium tuberculosis 08-0774 by resazurin microtiter assay; type: functional; outline: as §2
[8] = test system: Mycobacterium tuberculosis; assay: Antimycobacterial activity against Mycobacterium tuberculosis 08-0781 assessed as microbial susceptibility by agar proportion method; type: functional, organism-based; outline: as §1
[9] = test system: Mycobacterium tuberculosis; assay: Antimycobacterial activity against Mycobacterium tuberculosis 08-0782 by resazurin microtiter assay; type: functional; outline: as §2
[10] = test system: Mycobacterium tuberculosis; assay: Antimycobacterial activity against Mycobacterium tuberculosis 08-0781 by resazurin microtiter assay; type: functional; outline: as §2
[11] = test system: Mycobacterium tuberculosis; assay: Antimycobacterial activity against Mycobacterium tuberculosis 08-0774 assessed as microbial susceptibility by agar proportion method; type: functional, organism-based; outline: as §1
[12] = test system: Mycobacterium tuberculosis; assay: Antimycobacterial activity against Mycobacterium tuberculosis 08-0789 assessed as microbial susceptibility by agar proportion method; type: functional, organism-based; outline: as §1

| SMILES | Activity [1] | MIC [2] | Activity [3] | Activity [4] | MIC [5] | MIC [6] | MIC [7] | Activity [8] | MIC [9] | MIC [10] | Activity [11] | Activity [12] |
| --- | --- | --- | --- | --- | --- | --- | --- | --- | --- | --- | --- | --- |
| COc1c(N2CCNC(C)C2)c(F)cc2c(=O)c(C(=O)O)cn(C3CC3)c12 (stereo unspecified) [GATIFLOXACIN] | Active | ≤ 0.062 µg/mL | Active | Active | ≤ 0.062 µg/mL | ≤ 0.062 µg/mL | ≤ 0.062 µg/mL | Active | 0.125 µg/mL (≈ 0.333 µM) | ≤ 0.062 µg/mL | Active | Active |
| COc1c(N2C[C@@H]3CCCN[C@@H]3C2)c(F)cc2c(=O)c(C(=O)O)cn(C3CC3)c12 [MOXIFLOXACIN] | Active | ≤ 0.125 µg/mL | Active | Active | ≤ 0.125 µg/mL | ≤ 0.125 µg/mL | ≤ 0.125 µg/mL | Active | ≤ 0.125 µg/mL | ≤ 0.125 µg/mL | Active | Active |
| CC1COc2c(N3CCN(C)CC3)c(F)cc3c(=O)c(C(=O)O)cn1c23 (stereo unspecified) [OFLOXACIN] | Active | 0.5 µg/mL (≈ 1.38 µM) | Active | Active | 0.5 µg/mL (≈ 1.38 µM) | 0.5 µg/mL (≈ 1.38 µM) | ≤ 0.25 µg/mL | Active | 0.5 µg/mL (≈ 1.38 µM) | ≤ 0.25 µg/mL | Active | Active |
